Measured values taken from ChEMBL document CHEMBL2424619, “Small-molecule ligands of methyl-lysine binding proteins: optimization of selectivity for L3MBTL3” (J Med Chem, 2013).
pIC50: −log10 of the molar value. Calls of active or inactive are those of the source. The rule behind the calls is not given here.

Tests used:
[1] = target: T1, Muscarinic acetylcholine receptor M1 (Homo sapiens, UniProt P11229); assay: Antagonist activity at muscarinic M1 receptor (unknown origin) expressed in HEK293T cells assessed as inhibition of UNC1679 calcium mobilization; assay type: functional, cell-based, HEK-293T
T1 sequence (P11229 whole entry): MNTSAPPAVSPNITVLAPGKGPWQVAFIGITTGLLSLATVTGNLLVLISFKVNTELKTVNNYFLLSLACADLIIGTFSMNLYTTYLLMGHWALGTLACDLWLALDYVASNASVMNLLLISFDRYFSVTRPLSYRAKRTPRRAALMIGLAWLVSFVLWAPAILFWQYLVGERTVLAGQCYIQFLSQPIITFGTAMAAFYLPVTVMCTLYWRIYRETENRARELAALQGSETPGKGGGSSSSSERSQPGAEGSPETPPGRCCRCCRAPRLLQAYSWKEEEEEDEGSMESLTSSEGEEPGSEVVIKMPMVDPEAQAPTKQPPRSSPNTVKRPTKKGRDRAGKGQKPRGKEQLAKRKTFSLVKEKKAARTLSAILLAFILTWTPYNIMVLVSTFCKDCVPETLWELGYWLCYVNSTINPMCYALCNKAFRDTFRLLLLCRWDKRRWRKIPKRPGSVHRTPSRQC

[2] = target: T2, Lethal(3)malignant brain tumor-like protein 3 (Homo sapiens) (UniProt Q96JM7); assay: Binding affinity to L3MBTL3 in human G401 cells by Western blot based pulldown assay; assay type: cell-based; conditions: G-401
T2 sequence (whole entry): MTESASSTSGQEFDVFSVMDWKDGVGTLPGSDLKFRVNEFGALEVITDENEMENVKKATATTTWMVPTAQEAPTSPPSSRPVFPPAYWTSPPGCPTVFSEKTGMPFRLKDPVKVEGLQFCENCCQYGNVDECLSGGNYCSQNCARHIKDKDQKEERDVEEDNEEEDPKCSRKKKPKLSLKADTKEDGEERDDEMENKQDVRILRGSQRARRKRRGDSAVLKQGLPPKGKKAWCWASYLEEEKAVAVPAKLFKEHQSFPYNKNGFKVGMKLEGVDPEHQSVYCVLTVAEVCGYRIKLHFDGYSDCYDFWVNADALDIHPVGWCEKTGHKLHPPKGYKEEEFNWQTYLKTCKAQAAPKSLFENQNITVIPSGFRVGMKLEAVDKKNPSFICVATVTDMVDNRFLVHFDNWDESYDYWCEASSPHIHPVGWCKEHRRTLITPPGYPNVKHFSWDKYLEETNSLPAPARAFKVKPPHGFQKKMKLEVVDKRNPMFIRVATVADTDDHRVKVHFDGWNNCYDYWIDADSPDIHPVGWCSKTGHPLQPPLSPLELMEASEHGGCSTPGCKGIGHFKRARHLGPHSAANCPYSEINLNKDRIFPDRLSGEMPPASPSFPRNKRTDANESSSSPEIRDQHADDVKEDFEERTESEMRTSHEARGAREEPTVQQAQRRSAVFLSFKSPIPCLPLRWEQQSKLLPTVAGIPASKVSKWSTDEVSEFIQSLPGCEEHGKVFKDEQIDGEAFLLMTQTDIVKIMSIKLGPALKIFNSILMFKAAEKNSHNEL
Summary of the method: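 G-401 lysate made in Tris pH 8.0, 500 mM NaCl, EDTA, 1% Triton, diluted to 150 mM NaCl. […] Streptavidin beads saturated with biotinylated probe (biotin as control), rotated with lysate overnight at 4 °C, washed, eluted; SDS-PAGE and immunoblot for endogenous L3MBTL3.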

[3] = tested on: HEK-293T; assay: Cytotoxicity against HEK293T/17 cells assessed as cell viability up to 100 uM after 24 hrs by CellTiter-Glo luminescence assay; assay type: cell-based; conditions: human
Summary of the method: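 Cell viability by CellTiter-Glo luminescence, compound tested up to 100 μM.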

[4] = target: T2, Lethal(3)malignant brain tumor-like protein 3 (Homo sapiens); assay: Displacement of mero76-UNC1215 from GFP-L3MBTL3 (unknown origin) expressed in HEK293 cells at 1 equivalent dose after 3 hrs by immunofluorescence assay; assay type: cell-based
Summary of the method: (§1)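 HEK293 cells seeded on coverslips, transfected 24 h later with GFP-L3MBTL3 (N-terminal GFP fusion of full-length protein), then after 16 h loaded with mero76 conjugate (5 μM) for 3 h. Competitor then added at 5 μM or 25 μM (1 or 5 equivalents relative to probe) for a further 3 h. Hoechst-stained; spinning-disk confocal imaging scored loss of probe foci.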

[5] = target: T2, Lethal(3)malignant brain tumor-like protein 3 (Homo sapiens); assay: Displacement of mero76-UNC1215 from GFP-L3MBTL3 (unknown origin) expressed in HEK293 cells at 5 uM after 3 hrs by immunofluorescence assay; assay type: cell-based; summary of the method: as §1
[6] = target: T3, Muscarinic acetylcholine receptor M1 (Homo sapiens) (UniProt P11229); assay: Antagonist activity at muscarinic M1 receptor (unknown origin) expressed in HEK293T cells assessed as inhibition of UNC1679 calcium mobilization at 30 uM; assay type: functional, cell-based; conditions: HEK-293T
T3 sequence (whole entry): T1 sequence (P11229 whole entry)
Summary of the method: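 Test compound assayed for M1 antagonism at one concentration, 30 μM, scored as percent inhibition.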

For `O=C(c1ccc(C(=O)N2CCC(N3CCCC3)CC2)c(Nc2ccccc2)c1)N1CCC(N2CCCC2)CC1`, the pIC50 [1] was 5.46, the Activity [2] was “Active” and the Activity [3] was “Non-toxic”. The Activity [4] was “Active”.

With `CCN1Cc2ccc(NC(=O)c3ccc(C(=O)N4CCC(C5CCCN5)CC4)c(Nc4ccccc4)c3)cc2C1` (configuration not stated) the Activity [2] was “Active”, the Activity [5] was “Active” and the Activity [4] was “Active”.

`O=C(c1ccc(C(=O)N2CCC(N3CCCCC3)CC2)cc1)N1CCC(N2CCCCC2)CC1` was tested, and the Activity [2] was “inactive”.

In the case of `CCN1Cc2ccc(NC(=O)c3ccc(C(=O)N4CCC(C5CCCN5)CC4)cc3)cc2C1` (configuration not stated), the Activity [3] was “Non-toxic”, the Activity [5] was “Active” and the Activity [4] was “Active”. The inhibition [6] was < 20%.
